These results are taken from article PMC4134960 (Pharmacological research : the official journal of the …, 2014).

Like-named read-outs stand apart in the source and are kept apart here.

The subject of one data set is wild-type MDCKII cells. Kind of data set: Transepithelial transport in monolayers of wild-type MDCKII cells. Conditions: after 4h, 5 μM (compound 8: 1 μM).
Assay in data set [1]: as above
Conditions: dog, MDCK, Ratio BA/AB (relative transport ratio), after 4h, 5 μM (compound 8: 1 μM).

Data set [2] is described as follows: Brain-to-plasma ratio of URB937 in wild-type and transporter knockout mice. To be noted: 5 mg/kg i.p., 1 h. Format: in vivo. The gist of the method: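 Male 9-week FVB wild-type, Mdr1a/b−/−, Bcrp−/− and Mdr1a/b−/−-Bcrp−/− mice received the test compound i.p. in saline/PEG400/Tween-80 (18:1:1, v/v/v) at 10 mL/kg and were killed 1 h later. Plasma came from cardiac blood spun at 2000 × g for 20 min. Brain was homogenized in 50 mM Tris-HCl pH 7.5/0.32 M sucrose, spun at 1000 × g for 10 min at 4°C, and extracted with methanol/chloroform. Read-out by LC/MS on C18 (m/z 377). n = 3–4, mean ± SEM.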

The target of a further data set is T1, murine Abcg2 (Mus musculus, UniProt Q7TMS5).
T1 sequence (Q7TMS5 1-657): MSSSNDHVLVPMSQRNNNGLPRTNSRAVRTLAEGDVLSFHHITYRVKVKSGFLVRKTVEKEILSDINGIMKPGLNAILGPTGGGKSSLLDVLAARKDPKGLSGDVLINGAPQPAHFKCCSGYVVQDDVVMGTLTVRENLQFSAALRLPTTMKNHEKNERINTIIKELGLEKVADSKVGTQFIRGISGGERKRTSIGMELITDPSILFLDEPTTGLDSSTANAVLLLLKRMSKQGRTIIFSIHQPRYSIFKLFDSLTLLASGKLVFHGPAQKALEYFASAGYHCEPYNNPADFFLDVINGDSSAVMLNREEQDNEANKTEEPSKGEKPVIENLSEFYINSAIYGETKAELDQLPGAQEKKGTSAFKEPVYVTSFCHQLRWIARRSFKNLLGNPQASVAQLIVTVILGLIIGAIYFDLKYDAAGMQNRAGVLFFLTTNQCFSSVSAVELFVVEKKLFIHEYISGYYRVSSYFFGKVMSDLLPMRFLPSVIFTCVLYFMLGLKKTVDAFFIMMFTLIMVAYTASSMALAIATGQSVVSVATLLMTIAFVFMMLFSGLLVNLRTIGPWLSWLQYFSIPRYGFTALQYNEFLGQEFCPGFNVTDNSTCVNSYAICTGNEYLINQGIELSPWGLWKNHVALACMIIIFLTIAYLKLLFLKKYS
Briefly: Transepithelial transport in monolayers of MDCKII cells over-expressing Abcg2. The data set is classed as in vitro ADME. To be noted: MDCKII over-expressing Abcg2, after 4h, 5 μM (compound 8: 1 μM).

The target of the next data set is T2, Abcg2 (Mus musculus, UniProt Q7TMS5).
T2 sequence (Q7TMS5 1-657): T1 sequence (Q7TMS5 1-657)
The data set is described as above. Format: in vitro ADME, murine. To be noted: mouse, Ratio BA/AB (relative transport ratio), MDCKII over-expressing Abcg2, after 4h, 5 μM (compound 8: 1 μM).

For data set [3] the following is noted: cited from earlier work.
Data set [4] concerns the target T3, FAAH (Mus musculus, UniProt O08914).
T3 sequence (O08914 1-579): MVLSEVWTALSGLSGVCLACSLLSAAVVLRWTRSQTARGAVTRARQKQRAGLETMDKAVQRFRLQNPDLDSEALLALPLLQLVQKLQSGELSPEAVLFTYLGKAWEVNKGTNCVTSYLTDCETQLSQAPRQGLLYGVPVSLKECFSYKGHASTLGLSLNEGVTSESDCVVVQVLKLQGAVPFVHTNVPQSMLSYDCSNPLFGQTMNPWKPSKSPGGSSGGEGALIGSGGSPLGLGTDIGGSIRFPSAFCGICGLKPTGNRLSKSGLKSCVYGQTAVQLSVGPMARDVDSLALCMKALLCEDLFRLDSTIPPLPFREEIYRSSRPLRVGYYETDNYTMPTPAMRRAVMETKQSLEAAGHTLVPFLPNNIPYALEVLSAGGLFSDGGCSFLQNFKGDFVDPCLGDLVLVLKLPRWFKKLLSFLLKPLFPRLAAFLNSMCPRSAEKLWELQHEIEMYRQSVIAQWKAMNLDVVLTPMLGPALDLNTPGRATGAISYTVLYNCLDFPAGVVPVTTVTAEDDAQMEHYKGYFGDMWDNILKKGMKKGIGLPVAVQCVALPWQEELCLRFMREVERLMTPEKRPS
Format: in vivo, mice. The gist of the method: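 Dosing was i.p. in saline/PEG400/Tween-80 (18:1:1), with kill at 1 h. Brain S1 fraction (1000 × g; 50 μg protein by BCA) was incubated 30 min at 37°C in 50 mM Tris-HCl pH 7.5 with 0.05% fatty acid-free BSA, 10 μM anandamide and [ethanolamine-3H]anandamide (10,000 cpm). The reaction was stopped with chloroform/methanol (1:1), and aqueous-phase radioactivity counted by scintillation. n = 3–4, mean ± SEM, ANOVA with Dunnett's test vs vehicle.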

Data set [5] has as its target T3, FAAH. Conditions: cited from earlier work.
The next data set has as its target human ABCB1 (Homo sapiens, UniProt P08183). Briefly: Transepithelial transport in monolayers of MDCKII cells over-expressing ABCB1. Conditions: MDCKII over-expressing ABCB1, after 4h, 5 μM (compound 8: 1 μM).

The term efflux ratio denotes the permeability from basolateral to apical divided by that in the opposite direction, in the common usage. Usually inhibition stands for the change of the read-out against control, counted positive when it falls.

Chain of human ABCB1 (P08183 whole entry): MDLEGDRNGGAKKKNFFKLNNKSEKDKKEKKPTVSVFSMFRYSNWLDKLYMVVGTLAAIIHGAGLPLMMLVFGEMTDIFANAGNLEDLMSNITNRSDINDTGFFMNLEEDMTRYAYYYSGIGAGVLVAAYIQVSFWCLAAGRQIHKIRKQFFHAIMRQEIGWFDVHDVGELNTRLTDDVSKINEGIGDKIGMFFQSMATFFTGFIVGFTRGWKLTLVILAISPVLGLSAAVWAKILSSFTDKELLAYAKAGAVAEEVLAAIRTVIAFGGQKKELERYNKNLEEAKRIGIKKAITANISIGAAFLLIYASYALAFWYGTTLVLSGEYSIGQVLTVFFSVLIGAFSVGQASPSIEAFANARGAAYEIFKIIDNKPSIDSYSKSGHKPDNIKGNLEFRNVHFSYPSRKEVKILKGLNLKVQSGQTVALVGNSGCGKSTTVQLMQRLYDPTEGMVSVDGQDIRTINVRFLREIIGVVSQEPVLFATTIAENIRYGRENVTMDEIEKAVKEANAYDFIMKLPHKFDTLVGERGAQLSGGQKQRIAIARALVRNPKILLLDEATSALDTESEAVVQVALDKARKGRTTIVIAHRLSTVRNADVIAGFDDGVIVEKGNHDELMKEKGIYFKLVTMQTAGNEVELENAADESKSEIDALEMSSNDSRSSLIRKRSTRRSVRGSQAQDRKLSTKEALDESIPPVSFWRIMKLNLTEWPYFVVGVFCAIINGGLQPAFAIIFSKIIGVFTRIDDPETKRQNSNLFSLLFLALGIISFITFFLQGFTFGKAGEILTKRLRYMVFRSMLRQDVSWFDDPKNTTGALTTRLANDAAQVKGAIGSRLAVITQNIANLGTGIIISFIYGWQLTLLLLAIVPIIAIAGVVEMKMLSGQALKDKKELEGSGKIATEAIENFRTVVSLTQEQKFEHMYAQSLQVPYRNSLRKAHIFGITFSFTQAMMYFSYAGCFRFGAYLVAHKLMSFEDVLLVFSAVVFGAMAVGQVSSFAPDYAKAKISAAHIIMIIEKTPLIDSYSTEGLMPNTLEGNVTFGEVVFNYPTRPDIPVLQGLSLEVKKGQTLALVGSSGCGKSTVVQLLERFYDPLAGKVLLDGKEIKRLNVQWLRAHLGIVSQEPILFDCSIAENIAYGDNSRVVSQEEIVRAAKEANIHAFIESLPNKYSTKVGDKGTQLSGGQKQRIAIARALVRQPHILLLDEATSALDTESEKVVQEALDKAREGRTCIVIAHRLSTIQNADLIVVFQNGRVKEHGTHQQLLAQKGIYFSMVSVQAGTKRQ

Take `NC(=O)c1cccc(-c2cc(OC(=O)NC3CCCCC3)ccc2O)c1` [URB937, cyclohexylcarbamic acid 3′-carbamoyl-6-hydroxybiphenyl-3-yl ester]: the “A to B transport (percentage of drug appearing in the opposite compartment)” value in the data set with wild-type MDCKII cells was determined as 17.78 ± 2.12%; at murine Abcg2 it was 1.68 ± 0.12%; at human ABCB1, 5.89 ± 1.33%. Besides, the entries for the “B to A transport (percentage of drug appearing in the opposite compartment)” value in the data set on wild-type MDCKII cells, on murine Abcg2 and on human ABCB1 were 44.3 ± 5.35%, 25.9 ± 1.44% and 50.2 ± 4.02%, respectively. The efflux ratio at 4 h was not below 2 in [1] and not below 10 at Abcg2. Besides, the “Brain-to-plasma ratio (in words)” value was “not significantly different from controls” in data set [2] (Abcb1-deficient (Mdr1a/b−/−) mice) and “significantly increased” in [2] (Mdr1a/b−/−-Bcrp−/− mice). Moreover, in data set [3], the PSA value is not below 80 Å. In addition, the “Effect on brain FAAH activity (in words)” value is listed as “drastically inhibited” at FAAH [4] (Mdr1a/b−/−-Bcrp−/− mice, 5 mg/kg i.p.) and “did not affect FAAH activity” at FAAH [4] (wild-type mice, 5 mg/kg i.p.). The inhibition at 5 mg/kg on FAAH [4] (mouse, ip, read-out: Inhibition of brain FAAH) turned out to be 26%. In addition, on FAAH [4] (wild-type mice, 5 mg/kg i.p.), the “Effect on liver FAAH activity (in words)” value is on record as “completely blocked FAAH activity”. The “Brain ID50 relative to dose needed to inhibit FAAH in liver” value on FAAH [5] (brain vs liver) is 400 times. For the same compound, on FAAH [5] (brain), the “Brain FAAH activity median effective dose (ID50)” value is recorded as 40 mg/kg. Moreover, the “Brain ID50” value at FAAH [5] (inhibition of brain FAAH activity after systemic administration in mice, ref Moreno-Sanz et al., 2013) is on record as 40 mg/kg. For the same compound, on FAAH [5] (peripheral organs such as the liver), the “Liver FAAH activity ID50” value is on record as 0.1 mg/kg.
